Experimental data published in ChEMBL document CHEMBL2074271 (J Pharmacol Exp Ther, 2002).
Values joined by “and” are separate entries in the source; they are usually repeats but may differ in a detail not shown here. Equal entries are not always repeated.

Columns and labels:
Assay type in all cases: functional, cell-based
[1] = biological target: T1, Solute carrier family 22 member 1 (Rattus norvegicus, UniProt Q63089); assay: TP_TRANSPORTER: inhibition of TEA uptake (in the absence of bicarbonate) (TEA: 20 uM) in OCT1-expressing HEK293 cells
T1 sequence (Q63089 whole entry): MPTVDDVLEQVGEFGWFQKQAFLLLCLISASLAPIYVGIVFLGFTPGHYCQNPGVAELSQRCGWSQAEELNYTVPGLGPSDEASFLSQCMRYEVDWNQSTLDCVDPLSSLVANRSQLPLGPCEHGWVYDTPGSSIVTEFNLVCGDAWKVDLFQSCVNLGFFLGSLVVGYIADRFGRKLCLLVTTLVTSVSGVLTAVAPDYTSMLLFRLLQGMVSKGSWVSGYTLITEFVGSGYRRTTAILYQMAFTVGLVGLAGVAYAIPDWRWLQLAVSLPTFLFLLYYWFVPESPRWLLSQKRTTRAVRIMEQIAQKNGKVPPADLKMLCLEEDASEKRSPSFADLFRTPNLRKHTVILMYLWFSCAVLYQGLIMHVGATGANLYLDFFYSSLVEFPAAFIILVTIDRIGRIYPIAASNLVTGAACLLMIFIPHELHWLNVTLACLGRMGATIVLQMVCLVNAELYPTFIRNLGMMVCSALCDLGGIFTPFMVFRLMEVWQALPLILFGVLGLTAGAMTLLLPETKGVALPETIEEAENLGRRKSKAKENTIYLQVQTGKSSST
In short: (§1)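 Uptake in rOCT1- or rOCT2-expressing stably transfected HEK 293 cells, run in bicarbonate-free Cross-Taggart phosphate buffer, pH 7.4, 25°C. 20 μM [14C]TEA final, 3 s incubation across inhibitor concentrations; ice-cold stopping buffer, centrifugation, washes, scintillation counting.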

[2] = biological target: T2, Solute carrier family 22 member 2 (Rattus norvegicus, UniProt Q9R0W2); assay: TP_TRANSPORTER: inhibition of TEA uptake (in the absence of bicarbonate) (TEA: 20 uM) in OCT2-expressing HEK293 cells
T2 sequence (Q9R0W2 whole entry): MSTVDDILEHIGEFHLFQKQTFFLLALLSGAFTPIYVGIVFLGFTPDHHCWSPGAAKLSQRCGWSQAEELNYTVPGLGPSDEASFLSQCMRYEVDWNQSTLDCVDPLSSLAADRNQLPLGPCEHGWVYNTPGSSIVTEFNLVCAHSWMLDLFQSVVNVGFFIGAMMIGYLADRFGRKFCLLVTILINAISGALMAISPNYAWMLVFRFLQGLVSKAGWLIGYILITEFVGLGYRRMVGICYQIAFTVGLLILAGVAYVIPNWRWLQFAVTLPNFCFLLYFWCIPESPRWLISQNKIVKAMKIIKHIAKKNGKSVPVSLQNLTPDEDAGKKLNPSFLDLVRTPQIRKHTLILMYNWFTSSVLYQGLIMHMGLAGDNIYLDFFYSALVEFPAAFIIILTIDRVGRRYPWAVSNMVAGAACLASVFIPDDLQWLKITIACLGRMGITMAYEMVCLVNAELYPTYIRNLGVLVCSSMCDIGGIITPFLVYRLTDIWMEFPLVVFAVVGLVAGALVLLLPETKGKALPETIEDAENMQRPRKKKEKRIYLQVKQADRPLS
In short: as §1, with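 “counting. Expressed relative to control uptake without inhibitor; IC50 mean ± S.E.M. of 3–6 experiments.” for “counting.”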

[3] = biological target: T1, Solute carrier family 22 member 1; assay: TP_TRANSPORTER: inhibition of TEA uptake (in the presence of bicarbonate) (TEA: 20 uM) in OCT1-expressing HEK293 cells
In short: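 Stably rOCT1- or rOCT2-transfected HEK 293 cells suspended in bicarbonate (25 mM) Krebs-Henseleit buffer, pH 7.4 set by 95% O2/5% CO2 bubbling, 25°C.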

[4] = biological target: T2, Solute carrier family 22 member 2; assay: TP_TRANSPORTER: inhibition of TEA uptake (in the presence of bicarbonate) (TEA: 20 uM) in OCT2-expressing HEK293 cells
In short: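 Stably rOCT1- or rOCT2-transfected HEK 293 cells suspended in bicarbonate (25 mM) Krebs-Henseleit buffer, pH 7.4 set by 95% O2/5% CO2 bubbling, 25°C. […] Percent of uninhibited control; IC50 mean ± S.E.M. of 3–6 experiments.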

[5] = biological target: T1, Solute carrier family 22 member 1; assay: TP_TRANSPORTER: inhibition of Amantadine uptake (in the presence of bicarbonate) (Amantadine: 10 uM) in OCT1-expressing HEK293 cells
In short: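 Rat OCT1 or OCT2 stably transfected HEK 293 cells, grown to 80% confluence, detached and resuspended in KHS (25 mM bicarbonate, pH 7.4, gassed O2/CO2 95%/5%), protein 5–6 mg/ml. […] Highest cyanine863 tested 200 μM. IC50 from 3–6 experiments.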

Row | IC50 [1] [µM] | IC50 [2] [µM] | IC50 [3] [µM] | IC50 [4] [µM] | IC50 [5] | SMILES
1 | 280 | 290 | 500 | 210 |  | NC12CC3CC(CC(C3)C1)C2 [AMANTADINE]
2 | 0.45 | 1.2 | 0.4 | 1 | 89 µM and > 200 µM | CC[n+]1c(CC2C=C(C)N=C(c3ccccc3)N2C)ccc2ccccc21 (stereo not drawn) [Cyanine-863]
3 |  | 215 |  | 90 |  | CCN(CC)CCNC(=O)c1ccc(N)cc1 [PROCAINAMIDE]
4 |  | 38 |  | 13 |  | C=C[C@H]1C[N@@]2CC[C@H]1C[C@H]2[C@H](O)c1ccnc2ccc(OC)cc12 [QUININE]
